What was measured:
[1] = Partition coefficient (logP); type: physicochemical; details: octanol/water
[2] = Displacement of [20-3H]-phorbol 12,13-dibutyrate (PDBU) from recombinant Protein kinase C alpha (C1a/C1b domain) in presence of phosphatidyl serine
In short: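 Competition binding: displacement of bound [20-3H]phorbol 12,13-dibutyrate from recombinant PKCα isozyme with phosphatidylserine present. IC50 derived by fitting data to a theoretical noncooperative competitive inhibition curve; binding affinity reported as Ki.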

## O=C1CCCCCC/C=C2\CC(CO)(CO1)OC2=O (stereo not given)
[1]
  logP: -0.08
[2]
  Ki: 1800 nM

## O=C1CCCCCCCCCCCCCC/C=C2/CC(CO)(CO1)OC2=O (stereo not given)
[1]
  logP: 3.85
[2]
  Ki: 6.07 nM

## CCCCCCCCCCCCCC(=O)OCC(CO)OC(C)=O (stereo not given)
[1]
  logP: 5.25
[2]
  Ki: 1000 nM

## O=C1CCCCCCCCCCCCCC/C=C2\CC(CO)(CO1)OC2=O (stereo not given)
[1]
  logP: 3.85
[2]
  Ki: 12.2 nM

## O=C1CCCCCCCCCCCCCCCCCC/C=C2/CC(CO)(CO1)OC2=O (stereo not given)
[1]
  logP: 5.81
[2]
  Ki: 10.3 nM

## O=C1CCCCCCCCCCCCCCCCCC/C=C2\CC(CO)(CO1)OC2=O (stereo not given)
[1]
  logP: 5.81
[2]
  Ki: 22 nM

## CC(C)CC(C/C=C1/CC(CO)(COC(=O)C(C)(C)C)OC1=O)CC(C)C (stereo not given)
[2]
  Ki: 2.9 nM

## CCCCCCCCCCCCCC(=O)OCC1(CO)CCC(=O)O1 (stereo not given)
[1]
  logP: 4.53
[2]
  Ki: 138 nM

## CCCCCCCCCCCCC/C=C1/C[C@@](CO)(COC(C)=O)OC1=O (stereo in doubt; 3)
[2]
  Ki: 35 nM

## CCCCCCCCCCCCCCCCC/C=C1/CC(CO)(COC(C)=O)OC1=O (stereo not given)
[1]
  logP: 7.11

## CCCCCCCCCCCCC/C=C1\CC(CO)(COC(C)=O)OC1=O (stereo not given)
[1]
  logP: 5.36
[2]
  Ki: 77.8 nM

## CCCCCCCCCCCCCCCCC/C=C1\CC(CO)(COC(C)=O)OC1=O (stereo not given)
[1]
  logP: 7.11
[2]
  Ki: 28 nM

## CCCCCCCCCCCCC/C=C1/C[C@@](CO)(COC(C)=O)OC1=O (stereo in doubt)
[1]
  logP: 5.36
[2]
  Ki: 35.1 nM

## O=C1CCCCCCCCCC/C=C2/CC(CO)(CO1)OC2=O (stereo not given)
[1]
  logP: 1.88
[2]
  Ki: 52.7 nM

— ChEMBL document CHEMBL1138662, “Macrocyclic diacylglycerol-bis-lactones as conformationally constrained analogues of diacylglycerol-lactones. Interactions with protein kinase C” (J Med Chem, 2004)
